In brackets after ≈: the same amount, converted by molar mass.
Key:
[1] = tested on: Mycobacterium tuberculosis; assay: Antimycobacterial activity against Mycobacterium tuberculosis CNCTC My 331/88 after 14 days by microdilution method; type: functional; settings: CNCTC My 331/88, 336 h
Summary of the method: (§1)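 MIC determined by a dilution micromethod. Strains came from the Czech National Collection of Type Cultures, Prague. Compounds were added to the medium as DMSO solutions. Each inoculum was also plated in parallel on Löwenstein–Jensen medium to check its sterility and growth. The M. avium strain is identical with ATCC 25291 and resistant to INH.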

[2] = tested on: Mycobacterium tuberculosis; assay: Antimycobacterial activity against Mycobacterium tuberculosis CNCTC My 331/88 after 21 days by microdilution method; type: functional; settings: CNCTC My 331/88, 504 h; summary of the method: as §1
Mycobacterium avium [3] = assay: Antimycobacterial activity against Mycobacterium avium CNCTC My 330/88 after 14 days by microdilution method; type: functional; settings: CNCTC My 330/88, 336 h; summary of the method: as §1
Mycobacterium avium [4] = assay: Antimycobacterial activity against Mycobacterium avium CNCTC My 330/88 after 21 days by microdilution method; type: functional; settings: CNCTC My 330/88, 504 h; summary of the method: as §1
Mycobacterium kansasii [5] = assay: Antimycobacterial activity against Mycobacterium kansasii CNCTC My 235/80 after 14 days by microdilution method; type: functional; settings: CNCTC My 235/80, 336 h
Summary of the method: (§2)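 Dilution micromethod for MIC; compounds added to medium as DMSO solutions. Each strain also inoculated onto Löwenstein–Jensen medium to control inoculum sterility and growth. Strain 6509/96 is a clinical isolate; CNCTC strains from the Czech national type culture collection.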

Mycobacterium kansasii [6] = assay: Antimycobacterial activity against Mycobacterium kansasii CNCTC My 235/80 after 21 days by microdilution method; type: functional; settings: CNCTC My 235/80, 504 h; summary of the method: as §2
Mycobacterium kansasii [7] = assay: Antimycobacterial activity against Mycobacterium kansasii 6509/96 after 14 days by microdilution method; type: functional; settings: for MIC: 6509/96, 336 h; summary of the method: as §2
Mycobacterium kansasii [8] = assay: Antimycobacterial activity against Mycobacterium kansasii 6509/96 after 21 days by microdilution method; type: functional; settings: 6509/96, 504 h; summary of the method: as §2
HeLa = assay: Cytotoxicity against human HeLa cells after 72 hrs by using methylene blue staining; type: functional, cell-based
Summary of the method: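 HeLa cells in RPMI 1640 with supplements, preincubated 48 h without compound. Compound dilutions were then applied to subconfluent monolayers for 72 h at 37 °C, 5% CO2. Cells were glutaraldehyde-fixed, stained with 0.05% methylene blue, eluted with 0.33 N HCl and read at OD 660 nm. CC50 taken at 50% intersection versus negative control.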

K562 = assay: Antiproliferative activity against human K562 cells after 72 hrs by celltiter-blue assay; type: functional, cell-based
Summary of the method: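 K-562 grown in RPMI 1640 with ultraglutamine, gentamicin, 10% heat-inactivated FBS at 37 °C; about 10,000 cells/well. Compounds dissolved in DMSO and diluted in DMEM, incubated 72 h at 37 °C, 5% CO2. Viability read by CellTiter-Blue resazurin reduction. GI50 taken where the dose-response curve crosses 50% of untreated control.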

HUVEC = assay: Antiproliferative activity against HUVEC after 72 hrs by using methylene blue staining; type: cell-based; settings: human
Summary of the method: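 HUVEC in culture medium with ultraglutamine, gentamicin, 10% heat-inactivated FBS, 37 °C. Harvested in log phase by trypsinization; about 10,000 cells/well. Compounds in DMSO, diluted in DMEM, incubated 72 h at 37 °C, 5% CO2. Cells then glutaraldehyde-fixed, stained with 0.05% methylene blue for 15 min, eluted with 0.33 N HCl, OD 660 nm. GI50 taken at 50% intersection versus untreated control.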

Row | SMILES | MIC [1] [µM] | MIC [2] [µM] | MIC (Mycobacterium avium [3]) [µM] | MIC (Mycobacterium avium [4]) [µM] | MIC (Mycobacterium kansasii [5]) [µM] | MIC (Mycobacterium kansasii [6]) [µM] | MIC (Mycobacterium kansasii [7]) [µM] | MIC (Mycobacterium kansasii [8]) [µM] | Activity (HeLa) | Activity (K562) | Activity (HUVEC) | Activity (Mycobacterium kansasii [7])
1 | O=c1oc2ccccc2c(=O)n1Cc1ccccc1 | 32 (≈ 8.1 µg/mL) | 32 (≈ 8.1 µg/mL) | 32 (≈ 8.1 µg/mL) | 62.5 (≈ 15.8 µg/mL) | 62.5 (≈ 15.8 µg/mL) | 62.5 (≈ 15.8 µg/mL) | 62.5 (≈ 15.8 µg/mL) | 62.5 (≈ 15.8 µg/mL) | Toxic | Toxic | Toxic | 
2 | O=c1oc2ccccc2c(=S)n1Cc1ccccc1 | 1 (≈ 0.269 µg/mL) | 2 (≈ 0.539 µg/mL) | 8 (≈ 2.15 µg/mL) | 8 (≈ 2.15 µg/mL) | 4 (≈ 1.08 µg/mL) | 8 (≈ 2.15 µg/mL) | 4 (≈ 1.08 µg/mL) | 8 (≈ 2.15 µg/mL) | Toxic | Toxic | Toxic | 
3 | O=c1oc2ccc(Cl)cc2c(=S)n1Cc1ccc(F)cc1 | 1 (≈ 0.322 µg/mL) | 1 (≈ 0.322 µg/mL) | 4 (≈ 1.29 µg/mL) | 4 (≈ 1.29 µg/mL) | 4 (≈ 1.29 µg/mL) | 8 (≈ 2.57 µg/mL) | 4 (≈ 1.29 µg/mL) | 4 (≈ 1.29 µg/mL) | Toxic | Toxic | Toxic | 
4 | S=c1oc2ccc(Br)cc2c(=S)n1Cc1ccccc1 | 1 (≈ 0.364 µg/mL) | 2 (≈ 0.729 µg/mL) | 8 (≈ 2.91 µg/mL) | 8 (≈ 2.91 µg/mL) | 8 (≈ 2.91 µg/mL) | 8 (≈ 2.91 µg/mL) | 4 (≈ 1.46 µg/mL) | 8 (≈ 2.91 µg/mL) |  |  |  | 
5 | S=c1oc2ccc(Br)cc2c(=S)n1Cc1ccc(Cl)c(Cl)c1 | 4 (≈ 1.73 µg/mL) | 8 (≈ 3.47 µg/mL) | 16 (≈ 6.93 µg/mL) | 16 (≈ 6.93 µg/mL) | 16 (≈ 6.93 µg/mL) | 32 (≈ 13.9 µg/mL) | 16 (≈ 6.93 µg/mL) | 32 (≈ 13.9 µg/mL) |  |  |  | 
6 | O=c1oc2ccc(Cl)cc2c(=O)n1Cc1ccc(F)cc1 | 32 (≈ 9.78 µg/mL) | 32 (≈ 9.78 µg/mL) | 32 (≈ 9.78 µg/mL) | 32 (≈ 9.78 µg/mL) | 62.5 (≈ 19.1 µg/mL) | 62.5 (≈ 19.1 µg/mL) |  | 125 (≈ 38.2 µg/mL) | Toxic | Toxic | Toxic | Toxic
7 | O=c1oc2ccc(Cl)cc2c(=S)n1Cc1ccc(Cl)c(Cl)c1 | 32 (≈ 11.9 µg/mL) | 32 (≈ 11.9 µg/mL) | 62.5 (≈ 23.3 µg/mL) | 62.5 (≈ 23.3 µg/mL) | 62.5 (≈ 23.3 µg/mL) | 62.5 (≈ 23.3 µg/mL) | 62.5 (≈ 23.3 µg/mL) | 62.5 (≈ 23.3 µg/mL) | Toxic | Toxic | Toxic | 
8 | S=c1oc2ccc(Cl)cc2c(=S)n1Cc1ccc(Cl)c(Cl)c1 | 4 (≈ 1.55 µg/mL) | 8 (≈ 3.11 µg/mL) | 16 (≈ 6.22 µg/mL) | 32 (≈ 12.4 µg/mL) | 32 (≈ 12.4 µg/mL) | 32 (≈ 12.4 µg/mL) | 32 (≈ 12.4 µg/mL) | 32 (≈ 12.4 µg/mL) |  |  |  | 
9 | O=c1oc2ccc(Br)cc2c(=O)n1Cc1ccc(Cl)c(Cl)c1 | 32 (≈ 12.8 µg/mL) | 32 (≈ 12.8 µg/mL) | 32 (≈ 12.8 µg/mL) | 32 (≈ 12.8 µg/mL) | 62.5 (≈ 25.1 µg/mL) | 62.5 (≈ 25.1 µg/mL) | 62.5 (≈ 25.1 µg/mL) | 62.5 (≈ 25.1 µg/mL) | Toxic | Toxic | Toxic | 
10 | S=c1oc2ccccc2c(=S)n1Cc1ccccc1 | 1 (≈ 0.285 µg/mL) | 1 (≈ 0.285 µg/mL) | 1 (≈ 0.285 µg/mL) | 1 (≈ 0.285 µg/mL) | 2 (≈ 0.571 µg/mL) | 2 (≈ 0.571 µg/mL) | 1 (≈ 0.285 µg/mL) | 2 (≈ 0.571 µg/mL) |  |  |  | 
11 | Fc1ccc(Cn2c(=S)oc3ccc(Cl)cc3c2=S)cc1 | 1 (≈ 0.338 µg/mL) | 2 (≈ 0.676 µg/mL) | 8 (≈ 2.7 µg/mL) | 16 (≈ 5.41 µg/mL) | 8 (≈ 2.7 µg/mL) | 16 (≈ 5.41 µg/mL) | 8 (≈ 2.7 µg/mL) | 16 (≈ 5.41 µg/mL) |  |  |  | 
